Assay results of several laboratories.
Compare with care: the assays were run in different laboratories.
Target: Tyrosine-protein kinase HCK (HCK, Homo sapiens, UniProt P08631)

CNC(=O)[C@@H]1CC[C@@H](n2c(-c3ccc4cnccc4c3)nc3ccc(C(=O)NCc4cccc(C(N)=O)c4)cc32)C1
remaining binding (binding, competition with immobilised ligand; 1 µM): 93%

CN1CCN(c2cnc3c(C4CCN(C(=O)c5ccc(OC(F)(F)F)cc5N)CC4)ncnc3c2)CC1
remaining binding (cell-free assay, competition with immobilised ligand; 1 µM): 95%

O=C(c1ccc(Nc2nccc(-c3cc4ccccc4s3)n2)cc1)N1CCC(N2CCCC2)CC1
remaining binding (binding, competition with immobilised ligand; 1 µM): 100%

CCOCCn1cc(C(=O)Nc2ccc(-n3nc(-c4cccnc4)cc3C(F)(F)F)cn2)ccc1=O
remaining binding (cell-free assay, competition with immobilised ligand; 1 µM): 93%

N[C@H]1CCN(c2nccc(-c3cnn4ncccc34)n2)C1
remaining binding (binding; 1 µM): 98%

O=C(NCC1CCOCC1)c1n[nH]cc1NC(=O)c1c(F)cccc1F
remaining binding (binding, competition with immobilised ligand; 1 µM): 100%

Cc1nc(C2CCN(C(=O)c3ccc(OC(F)(F)F)cc3N)CC2)c2ncc(N3CCN(C)CC3)cc2n1
remaining binding (cell-free assay, competition with immobilised ligand; 1 µM): 95%

CCN1CCN(Cc2ccc(C(=O)Nc3ccc(C)c(Oc4ccc5c(c4)CC(=O)N5)c3)cc2C(F)(F)F)CC1
remaining binding (binding, competition with immobilised ligand; 1 µM): 80%

CO[C@@H](C)c1c(Nc2ccc([C@H](N(C)C(=O)C3CCS(=O)(=O)CC3)C(F)(F)F)cc2)cnc2cc(Cl)nn12
remaining binding (cell-free assay, competition with immobilised ligand; 1 µM): 100%

Nc1ncc2c(n1)-c1c([nH]c3ccc(C#CC4CC4)cc13)CCCC2
remaining binding (binding, competition with immobilised ligand; 1 µM): 100%

CN(CCCC(F)(F)F)c1nccc(-c2cnn3ncccc23)n1
remaining binding (binding; 1 µM): 99%

O=C(c1ccc(Nc2ncc(Cl)c(-c3cc4ccccc4s3)n2)cc1)N1CCC(N2CCCC2)CC1
remaining binding (binding, competition with immobilised ligand; 1 µM): 100%

COc1ccc2c(O[C@@H]3C[C@H]4C(=O)N[C@]5(C(=O)O)CC5/C=C\CCCCC[C@H](NC(=O)OC5CCCC5)C(=O)N4C3)cc(-c3csc(NC(=O)C(C)C)n3)nc2c1C (stereo partly drawn)
remaining binding (cell-free assay, competition with immobilised ligand; 1 µM): 100%

CN(C)c1nccc(-c2cnn3ncccc23)n1
remaining binding (binding; 1 µM): 100%

COc1cnc(Nc2cccc(S(N)(=O)=O)c2)nc1N1CCN(c2ccccc2)C(=O)C1
remaining binding (binding, competition with immobilised ligand; 1 µM): 100%

CC1CCCN1c1nccc(-c2cnn3ncccc23)n1 (stereo not drawn)
remaining binding (binding; 1 µM): 100%

c1cncc(-c2cccc(Nc3nccc(NC4CCCCC4)n3)c2)c1
remaining binding (binding, competition with immobilised ligand; 10 µM): 3.1%

C[C@@H]1CCN(c2nccc(-c3cnn4ncccc34)n2)C1
remaining binding (binding; 1 µM): 84%

O=C(Nc1cnc(Oc2ccc(F)cc2)nc1)N1CCc2ncccc2[C@@H]1c1ccc(F)cc1
remaining binding (cell-free assay, competition with immobilised ligand; 1 µM): 96%

Cc1cnc(Nc2ccc(C(=O)N3CCC(N4CCCC4)CC3)cc2)nc1-c1cc2ccccc2s1
remaining binding (binding, competition with immobilised ligand; 1 µM): 74%

Cc1cnn2ncc(-c3ccnc(N(C)C)n3)c2c1
remaining binding (binding; 1 µM): 100%
